Assays:
papain (Carica papaya) = papain (Carica papaya) (UniProt P00784); experiment: Second order rate constant for inactivation of papain; settings: in vitro
[1] = ratio of cathepsin B/papain
How it was run: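 Both enzymes were run in a continuous CbzPheArgMCA fluorescence assay in 50 mM phosphate, 200 mM NaCl, 5 mM EDTA and 10% acetonitrile. Recombinant rat cathepsin B was run at pH 6.0 with 0.5 mM DTT. Papain was run at pH 6.5. In each case kobs was followed until complete inactivation.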

Rattus norvegicus = species on record: Rattus norvegicus; experiment: Second order rate constant for inactivation of rat cathepsin B; settings: in vitro
How it was run: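 Recombinant rat cathepsin B expressed in yeast, activated 15 min on ice in buffer containing 1 mM DTT. Continuous assay at pH 6.0: 50 mM phosphate, 200 mM NaCl, 5 mM EDTA, 10% v/v acetonitrile, 0.5 mM DTT. Substrate CbzPheArgMCA; fluorescence (ex 380, em 440 nm) followed until complete inactivation (typically 5–30 min) to obtain first-order kobs.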

SMILES	kinact/Ki (papain (Carica papaya))	Ratio [1]	kinact/Ki (Rattus norvegicus)
CC(C)C[C@H](NC(=O)[C@@H]1O[C@@H]1C(=O)O)C(=O)N1CCC[C@H]1C(=O)OCc1ccccc1	176000 M⁻¹ s⁻¹	0.05	8700 M⁻¹ s⁻¹
CCOC(=O)[C@H]1O[C@H]1C(=O)N[C@@H](CC(C)C)C(=O)N1CCC[C@H]1C(=O)OCc1ccccc1	110 M⁻¹ s⁻¹	0.3	30 M⁻¹ s⁻¹
CC(C)CNC(=O)[C@H]1O[C@H]1C(=O)N[C@@H](CC(C)C)C(=O)N1CCC[C@H]1C(=O)OCc1ccccc1	2070 M⁻¹ s⁻¹	0.1	206 M⁻¹ s⁻¹

Other lines, results leading:

kinact/Ki (papain (Carica papaya))	Ratio [1]	kinact/Ki (Rattus norvegicus)	SMILES
760 M⁻¹ s⁻¹	18	13800 M⁻¹ s⁻¹	CCOC(=O)[C@H]1O[C@H]1C(=O)N[C@@H](CC(C)C)C(=O)N1CCC[C@H]1C(=O)O
558 M⁻¹ s⁻¹	93	52000 M⁻¹ s⁻¹	CC(C)CNC(=O)[C@H]1O[C@H]1C(=O)N[C@@H](CC(C)C)C(=O)N1CCC[C@H]1C(=O)O
30000 M⁻¹ s⁻¹	0.07	2200 M⁻¹ s⁻¹	CC(C)C[C@H](NC(=O)[C@@H]1O[C@@H]1C(=O)O)C(=O)N1CCC[C@H]1C(=O)O

Source: ChEMBL document CHEMBL1126618, “Epoxysuccinyl dipeptides as selective inhibitors of cathepsin B” (J Med Chem, 1993)
